How the values were obtained:
[1] = system: BT-474 cells; assay: CellTiter-Glo proliferation assay, BT-474; format: cell-based, Human; details: Homo sapiens, BT-474, 72 h, read-out: anti-proliferative EC50
[2] = system: SNU-449 cells; assay: CellTiter-Glo proliferation assay, SNU-449; format: cell-based, Human; details: Homo sapiens, SNU-449, 72 h, read-out: anti-proliferative EC50
[3] = biological target: T1, ERK5 (Homo sapiens, UniProt Q13164); assay: KdELECT biochemical binding assay; details: Table S1
In short: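 Binding constants to ERK5 were determined in an outsourced KdELECT kinase binding assay from an 11-point dose–response curve.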

[4] = system: panel of 468 kinases; assay: scanMAX KINOMEscan selectivity panel; format: binding; details: 1 μM
[5] = biological target: T1, ERK5; assay: ERK5 degradation in MOLT4 cells; format: cell-based; details: 5 hours, concentrations up to 5 μM
[6] = system: IL-8 secretion; assay: IL-8 ELISA, LPS-stimulated HUVECs; format: cell-based, Human; details: LPS 10 μg/mL 6 hours
In short: (§1)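 HUVECs were seeded at 30,000–60,000 cells/well and pre-treated with test compound for 5 or 24 h. They were then stimulated with E. coli O111:B4 LPS at 10 μg/mL for 6 h. Secreted IL-6 or IL-8 in the supernatant was quantified by sandwich ELISA kits per the manufacturer. Statistics used two-way ANOVA with Bonferroni correction.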

[7] = system: IL-6 secretion; assay: IL-6 ELISA, LPS-stimulated HUVECs; format: cell-based, Human; details: LPS 10 μg/mL 6 hours
In short: as §1

T1 sequence (Q13164 whole entry): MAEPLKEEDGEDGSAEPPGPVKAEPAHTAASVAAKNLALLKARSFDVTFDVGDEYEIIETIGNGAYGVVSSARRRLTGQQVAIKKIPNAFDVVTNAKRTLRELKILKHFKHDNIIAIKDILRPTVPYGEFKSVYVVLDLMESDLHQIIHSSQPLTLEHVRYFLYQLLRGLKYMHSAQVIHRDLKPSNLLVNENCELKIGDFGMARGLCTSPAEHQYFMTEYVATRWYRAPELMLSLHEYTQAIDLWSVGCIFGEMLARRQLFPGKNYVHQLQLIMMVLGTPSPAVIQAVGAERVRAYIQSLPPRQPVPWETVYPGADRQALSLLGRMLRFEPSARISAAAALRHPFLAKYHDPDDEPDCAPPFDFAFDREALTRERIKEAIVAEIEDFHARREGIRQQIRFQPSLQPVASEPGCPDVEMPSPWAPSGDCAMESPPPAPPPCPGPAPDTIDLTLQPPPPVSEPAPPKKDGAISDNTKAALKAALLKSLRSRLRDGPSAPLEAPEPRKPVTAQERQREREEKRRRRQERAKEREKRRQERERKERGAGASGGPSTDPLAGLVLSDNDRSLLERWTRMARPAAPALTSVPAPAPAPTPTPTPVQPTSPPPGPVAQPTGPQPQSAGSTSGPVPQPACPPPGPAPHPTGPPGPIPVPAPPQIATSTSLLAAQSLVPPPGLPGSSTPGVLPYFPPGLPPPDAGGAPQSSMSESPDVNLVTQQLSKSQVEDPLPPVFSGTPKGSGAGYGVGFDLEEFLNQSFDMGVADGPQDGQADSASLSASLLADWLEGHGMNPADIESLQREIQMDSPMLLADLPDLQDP

| EC50 [1] [µM] | EC50 [2] [µM] | binding affinity for ERK5 (in words) [3] | ERK5 downregulation [5] | Structure (SMILES) | biochemical selectivity profile across the kinome ([4]; 468 kinases) | IL-8 secretion upon LPS stimulation ([6]; 5-hour pre-treatment) | IL-6 secretion upon LPS stimulation ([7]; 5-hour pre-treatment) | potential off-target kinases [4] | IL-8 secretion upon LPS stimulation ([6]; 24-hour pre-treatment) | IL-6 secretion upon LPS stimulation ([7]; 24-hour pre-treatment) |
| --- | --- | --- | --- | --- | --- | --- | --- | --- | --- | --- |
| > 20 | > 20 | high binding affinity | – | CN1CCN(c2ccc3c(C4CCN(C(=O)c5ccc(OC(F)(F)F)cc5N)CC4)ncnc3c2)CC1 [INY-06-086, (2-amino-4-(trifluoromethoxy)phenyl)(4-(7-(4-methylpiperazin-1-yl)quinazolin-4-yl)piperidin-1-yl)methanone] | similarly selective for ERK5 as BAY-885 | – | – | – | – | – |
| > 20 | > 20 | – | unable to induce ERK5 downregulation | Cc1ncsc1-c1ccc([C@H](C)NC(=O)[C@H]2C[C@H](O)CN2C(=O)[C@@H](NC(=O)CCCCCN2CCN(c3ccc4c(C5CCN(C(=O)c6ccc(OC(F)(F)F)cc6N)CC5)ncnc4c3)CC2)C(C)(C)C)cc1 [INY-06-089, (2R,4S)-1-((S)-2-(6-(4-(4-(1-(2-amino-4-(trifluoromethoxy)benzoyl)piperidin-4-yl)quinazolin-7-yl)piperazin-1-yl)hexanamido)-3,3-dimethylbutanoyl)-4-hydroxy-N-((S)-1-(4-(4-methylthiazol-5-yl)phenyl)ethyl)pyrrolidine-2-carboxamide] | – | no effect | no effect | also inhibits the same kinases | – | – |
| – | – | – | – | CCOc1cc(N2CCC(O)CC2)ccc1Nc1ncc2c(n1)N(C)c1ccccc1C(=O)N2C [XMD8-92] | – | reduced | reduced | – | significantly reduced | significantly reduced |
